Activity calls are given as the source filed them. The rule behind the calls is not given here.
Assays:
[1] = Antitumor activity against mouse Ehrlich Ascites tumor xenografted in Swiss albino mouse assessed as tumor growth inhibition at 50 mg/kg, ip administered for 9 days measured on day 13; assay type: functional; conditions: route intraperitoneal, read-out: GI
[2] = Antitumor activity against mouse Ehrlich Ascites tumor xenografted in Swiss albino mouse assessed as tumor growth inhibition at 100 mg/kg, ip administered for 9 days measured on day 13; assay type: functional; conditions: route intraperitoneal, read-out: GI
[3] = system: Ehrlich; test: Antitumor activity against mouse EAC cells transplanted in ip dosed Swiss albino mouse assessed as tumor growth inhibition administered for 9 days; assay type: functional, organism-based
How it was run: (§1)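 EAC ascites model: mice of the same sex, 20 ± 3 g, injected intraperitoneally with 1 × 10^7 cells from a donor bearing 8–10 day old ascites tumor (day 0). Randomised the next day, 7 per test group and 10 controls. Doses were suspended in 1% gum acacia and given i.p. for nine consecutive days; controls received saline 0.2 mL i.p. On day 12, ascitic fluid volume and tumor cell count were measured, and % inhibition was calculated from cell number versus control.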

[4] = target: Transcription factor p65 (Homo sapiens) (UniProt Q04206); test: Inhibition of NF-kappaB p65 subunit transcriptional activity in human SW620 cells at 5 uM by Western blot analysis; assay type: cell-based; conditions: SW-620
Transcription factor p65 (Homo sapiens), sequence (Q04206 whole entry): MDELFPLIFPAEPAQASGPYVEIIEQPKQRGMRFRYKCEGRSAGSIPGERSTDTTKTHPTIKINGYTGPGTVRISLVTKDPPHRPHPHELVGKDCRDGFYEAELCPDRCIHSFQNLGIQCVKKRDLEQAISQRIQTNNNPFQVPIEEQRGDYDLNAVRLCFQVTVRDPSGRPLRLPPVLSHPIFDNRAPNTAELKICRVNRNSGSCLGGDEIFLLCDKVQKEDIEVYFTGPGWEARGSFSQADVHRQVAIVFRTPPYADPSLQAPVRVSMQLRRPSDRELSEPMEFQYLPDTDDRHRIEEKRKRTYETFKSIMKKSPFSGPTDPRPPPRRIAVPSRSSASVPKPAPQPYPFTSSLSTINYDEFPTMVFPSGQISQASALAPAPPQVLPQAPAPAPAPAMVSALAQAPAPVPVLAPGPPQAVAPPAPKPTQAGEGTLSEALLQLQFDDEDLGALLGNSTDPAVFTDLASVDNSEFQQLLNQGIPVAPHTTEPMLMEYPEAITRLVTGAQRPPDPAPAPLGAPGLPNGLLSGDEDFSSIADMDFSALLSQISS
How it was run: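 SW-620 cells (5 × 10^6) exposed to 5 for the indicated times. Washed in ice-cold PBS, lysed in Hepes pH 7.9 buffer with KCl, EDTA, EGTA, DTT, PMSF, NaF, vanadate and protease inhibitors, then NP-40 0.5%. Cytosol taken after 8000 × g. Nuclear fraction extracted with 20% glycerol and 0.4 M KCl on ice for 30 min, spun at 13,000 × g. NF-κB assessed by western blot.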

[5] = Antitumor activity against mouse EAC cells transplanted in Swiss albino mouse assessed as decrease in astic fluid volume at 10 mg/kg, ip administered for 9 days (reference value: 4.57+/-0.39 mL); assay type: functional, Ehrlich; conditions: route intraperitoneal; how it was run: as §1
[6] = Antitumor activity against mouse EAC cells transplanted in Swiss albino mouse assessed as decrease in astic fluid volume at 25 mg/kg, ip administered for 9 days (reference value: 4.57+/-0.39 mL); assay type: functional, Ehrlich; conditions: route intraperitoneal
[7] = Antitumor activity against mouse EAC cells transplanted in Swiss albino mouse assessed as decrease in astic fluid volume at 50 mg/kg, ip administered for 9 days (reference value: 4.57+/-0.39 mL); assay type: functional, Ehrlich; conditions: route intraperitoneal
[8] = Antitumor activity against mouse EAC cells transplanted in Swiss albino mouse assessed as decrease in astic fluid volume at 100 mg/kg, ip administered for 9 days (reference value: 4.57+/-0.39 mL); assay type: functional, Ehrlich; conditions: route intraperitoneal
[9] = system: Mus musculus; test: Toxicity in Swiss albino mouse transplanted with EAC cells assessed as mortality at 200 mg/kg, ip administered for 9 days measured on day 3rd; assay type: organism-based, Ehrlich; design: dose 200 mg/kg, route intraperitoneal; conditions: in vivo, 216 h; how it was run: as §1
[10] = system: Ehrlich; test: Antitumor activity against mouse EAC cells transplanted in Swiss albino mouse assessed as decrease in tumor cells in ascetic fluid at 10 mg/kg, ip administered for 9 days (reference value: 4.57+/-0.39 mL); assay type: functional, organism-based; design: dose 10 mg/kg; how it was run: as §1
[11] = system: Ehrlich; test: Antitumor activity against mouse EAC cells transplanted in Swiss albino mouse assessed as decrease in tumor cells in ascetic fluid at 25 mg/kg, ip administered for 9 days (reference value: 4.57+/-0.39 mL); assay type: functional, organism-based; design: dose 25 mg/kg
[12] = system: Ehrlich; test: Antitumor activity against mouse EAC cells transplanted in Swiss albino mouse assessed as decrease in tumor cells in ascetic fluid at 50 mg/kg, ip administered for 9 days (reference value: 4.57+/-0.39 mL); assay type: functional, organism-based; design: dose 50 mg/kg
[13] = system: Ehrlich; test: Antitumor activity against mouse EAC cells transplanted in Swiss albino mouse assessed as decrease in tumor cells in ascetic fluid at 100 mg/kg, ip administered for 9 days (reference value: 4.57+/-0.39 mL); assay type: functional, organism-based; design: dose 100 mg/kg
[14] = Antitumor activity against mouse EAC cells transplanted in Swiss albino mouse assessed as tumor growth inhibition at 10 mg/kg, ip administered for 9 days (reference value: 4.57+/-0.39 mL); assay type: functional; conditions: Ehrlich, 216 h, route intraperitoneal, read-out: GI; how it was run: as §1
[15] = Antitumor activity against mouse EAC cells transplanted in Swiss albino mouse assessed as tumor growth inhibition at 25 mg/kg, ip administered for 9 days (reference value: 4.57+/-0.39 mL); assay type: functional; conditions: Ehrlich, 216 h, route intraperitoneal, read-out: GI
[16] = Antitumor activity against mouse EAC cells transplanted in Swiss albino mouse assessed as tumor growth inhibition at 50 mg/kg, ip administered for 9 days (reference value: 4.57+/-0.39 mL); assay type: functional; conditions: Ehrlich, 216 h, route intraperitoneal, read-out: GI
[17] = Antitumor activity against mouse EAC cells transplanted in Swiss albino mouse assessed as tumor growth inhibition at 100 mg/kg, ip administered for 9 days (reference value: 4.57+/-0.39 mL); assay type: functional; conditions: Ehrlich, 216 h, route intraperitoneal, read-out: GI
[18] = Partition coefficient, log P of the compound; assay type: physicochemical; conditions: octanol/water
[19] = system: Mus musculus; test: Toxicity in ip dosed Swiss albino mouse transplanted with mouse EAC cells assessed as mortality administered for 9 days; assay type: organism-based, Ehrlich; conditions: in vivo, 216 h; how it was run: as §1
[20] = system: SW-620; test: Cytotoxicity against human SW620 cells assessed as cell growth after 48 hrs by sulforhodamine B assay; assay type: functional, cell-based; conditions: Homo sapiens, SW-620, 48 h
How it was run: (§2)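 Log-phase cells seeded at 10^4/well and allowed to attach for 24 h at 37 °C, 5% CO2. Exposed for 48 h to 0.1–100 (1:10 serial dilutions), four replicate wells per condition. Fixed with cold 50% TCA for 1 h at 4 °C, stained with sulforhodamine B, dye dissolved in Tris, OD read at 540 nm. Blank-subtracted growth expressed relative to untreated cells (100%); IC50 reported.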

[21] = system: DU-145; test: Cytotoxicity against human DU145 cells assessed as cell growth after 48 hrs by sulforhodamine B assay; assay type: functional, cell-based; conditions: Homo sapiens, DU-145, 48 h; how it was run: as §2
[22] = system: PC-3; test: Cytotoxicity against human PC3 cells assessed as cell growth after 48 hrs by sulforhodamine B assay; assay type: functional, cell-based; conditions: Homo sapiens, PC-3, 48 h; how it was run: as §2
[23] = system: SW-620; test: Induction of apoptosis in human SW620 cells assessed as DNA fragmentation at 50 uM after 24 hrs by gel electrophoresis; assay type: functional, cell-based
How it was run: (§3)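 SW-620 cells (2 × 10^6 per 60 mm plate) treated for 24 h at 10, 50 or 100. Pellets lysed in 10 mM EDTA, 50 mM Tris pH 8.0, 0.5% SDS and proteinase K 0.5 mg/mL at 50 °C for 1 h. DNA heated briefly to 70 °C and run on 1.5% agarose at 50 V for 2–3 h. Untreated cells served as control; camptothecin as positive control.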

[24] = system: SW-620; test: Induction of apoptosis in human SW620 cells assessed as DNA fragmentation at 100 uM after 24 hrs by gel electrophoresis; assay type: functional, cell-based; how it was run: as §3
[25] = system: SW-620; test: Cell cycle arrest in human SW620 cells assessed as increase in sub-G1 DNA content at 5 uM after 24 hrs using propidium iodide staining by flow cytometry (reference value: 3.45%); assay type: functional
[26] = system: SW-620; test: Cell cycle arrest in human SW620 cells assessed as increase in sub-G1 DNA content at 1 uM after 24 hrs using propidium iodide staining by flow cytometry (reference value: 3.45%); assay type: functional
[27] = system: SW-620; test: Cell cycle arrest in human SW620 cells assessed as increase in sub-G1 DNA content at 10 uM after 24 hrs using propidium iodide staining by flow cytometry (reference value: 3.45%); assay type: functional
[28] = system: SW-620; test: Cell cycle arrest in human SW620 cells assessed as increase in sub-G1 DNA content at 50 uM after 24 hrs using propidium iodide staining by flow cytometry (reference value: 3.45%); assay type: functional
[29] = system: SW-620; test: Induction of apoptosis in human SW620 cells assessed as blockage of G1-phase at 50 uM after 24 hrs using propidium iodide staining by flow cytometry; assay type: functional, cell-based
[30] = system: Mus musculus; test: Antitumor activity against mouse Ehrlich Ascites tumor xenografted in ip dosed Swiss albino mouse assessed as tumor growth administered for 9 days; assay type: functional, organism-based
[31] = Antitumor activity against mouse Ehrlich Ascites tumor xenografted in Swiss albino mouse assessed as decrease in tumor weight at 10 mg/kg, ip administered for 9 days (reference value: 1708+/-51.07 mg); assay type: functional; conditions: route intraperitoneal
[32] = Antitumor activity against mouse Ehrlich Ascites tumor xenografted in Swiss albino mouse assessed as decrease in tumor weight at 25 mg/kg, ip administered for 9 days (reference value: 1708+/-51.07 mg); assay type: functional; conditions: route intraperitoneal
[33] = Antitumor activity against mouse Ehrlich Ascites tumor xenografted in Swiss albino mouse assessed as decrease in tumor weight at 50 mg/kg, ip administered for 9 days (reference value: 1708+/-51.07 mg); assay type: functional; conditions: route intraperitoneal
[34] = Antitumor activity against mouse Ehrlich Ascites tumor xenografted in Swiss albino mouse assessed as decrease in tumor weight at 100 mg/kg, ip administered for 9 days (reference value: 1708+/-51.07 mg); assay type: functional; conditions: route intraperitoneal
[35] = system: Mus musculus; test: Toxicity in Swiss albino mouse model of Ehrlich Ascites tumor assessed as mortality at 200 mg/kg, ip administered for 9 days measured on third day; assay type: organism-based; design: dose 200 mg/kg, route intraperitoneal; conditions: in vivo, 216 h
[36] = Antitumor activity against mouse Ehrlich Ascites tumor xenografted in Swiss albino mouse assessed as tumor growth inhibition at 10 mg/kg, ip administered for 9 days measured on day 13; assay type: functional; conditions: route intraperitoneal, read-out: GI
[37] = Antitumor activity against mouse Ehrlich Ascites tumor xenografted in Swiss albino mouse assessed as tumor growth inhibition at 25 mg/kg, ip administered for 9 days measured on day 13; assay type: functional; conditions: route intraperitoneal, read-out: GI

In the case of `C[C@H]1CC[C@@H]2[C@@H](OC(=O)[C@]23CC(c2c4ccccc4cc4ccccc24)=NO3)[C@]2(C)C(=O)C=C[C@@]12O`, the inhibition in vivo at 50 mg/kg [1] is reported as 22%, the inhibition in vivo at 100 mg/kg [2] is reported as 35.1% and the “growth inhibition (GI)” value [3] is reported as “Dose-dependent effect”. For the same molecule, the inhibition [4] was “Active”, the Activity [5] was 4.07 mL and the Activity [6] was 3.62 mL. The Activity [7] was 2.85 mL, the Activity [8] was 2.07 mL and the Activity [9] was “Toxic”. The Activity [10] was “Active”, the Activity [11] was “Active” and the Activity [12] was “Active”. For the same molecule, the Activity [13] was “Active”, the inhibition in vivo at 10 mg/kg [14] was 7.74% and the inhibition in vivo at 25 mg/kg [15] was 19.2%. The inhibition in vivo at 50 mg/kg [16] was 27.2%, the inhibition in vivo at 100 mg/kg [17] was 60.5% and the logP [18] was 3.71. For the same molecule, the Activity [19] was “Toxic”, the IC50 [20] was 4.3 µM and the IC50 [21] was 4.6 µM. The IC50 [22] was 4.9 µM, the Activity [23] was “Active” and the Activity [24] was “Active”. It also gave an Activity [25] of 33.09%, an Activity [26] of 6.58% and an Activity [27] of 33.2%. For the same molecule, the Activity [28] was 55%, the Activity [29] was “Active” and the “growth inhibition (GI)” value [30] was “Dose-dependent effect”. It also gave an Activity [31] of 1547.14 mg, an Activity [32] of 1445.71 mg and an Activity [33] of 1332.14 mg. For the same molecule, the Activity [34] was 1108.57 mg, the Activity [35] was “Toxic” and the inhibition in vivo at 10 mg/kg [36] was 9.44%. For the same molecule, the inhibition in vivo at 25 mg/kg [37] was 15.4%.

— ChEMBL document CHEMBL1806428, “Design and synthesis of spiro derivatives of parthenin as novel anti-cancer agents” (Eur J Med Chem, 2011)
